Assay results published in ChEMBL document CHEMBL3576820, “Discovery of benzimidazole oxazolidinediones as novel and selective nonsteroidal mineralocorticoid receptor antagonists” (ACS Med Chem Lett, 2015).
Activity calls are given as the source filed them. No cut-off for these calls is given here.

What was measured:
[1] = target: T1, Estrogen receptor (Homo sapiens) (UniProt P03372); assay: Agonist activity at human estrogen receptor alpha by cell-based assay
T1 sequence (whole entry): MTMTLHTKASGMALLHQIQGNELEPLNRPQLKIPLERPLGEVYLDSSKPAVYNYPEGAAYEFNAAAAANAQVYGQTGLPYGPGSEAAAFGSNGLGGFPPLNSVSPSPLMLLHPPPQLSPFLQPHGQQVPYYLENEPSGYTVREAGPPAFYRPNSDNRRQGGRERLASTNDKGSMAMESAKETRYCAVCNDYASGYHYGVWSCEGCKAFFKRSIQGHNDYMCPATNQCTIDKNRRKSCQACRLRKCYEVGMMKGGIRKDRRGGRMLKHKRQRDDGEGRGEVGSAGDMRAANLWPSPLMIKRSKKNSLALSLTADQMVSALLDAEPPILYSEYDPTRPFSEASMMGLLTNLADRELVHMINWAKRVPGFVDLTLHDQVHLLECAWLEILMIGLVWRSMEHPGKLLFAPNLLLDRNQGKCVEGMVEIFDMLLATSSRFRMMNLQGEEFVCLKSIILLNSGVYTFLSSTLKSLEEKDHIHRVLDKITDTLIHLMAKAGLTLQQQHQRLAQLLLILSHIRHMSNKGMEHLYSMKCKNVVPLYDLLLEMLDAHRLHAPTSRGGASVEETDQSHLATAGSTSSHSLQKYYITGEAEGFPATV

[2] = target: T2, Progesterone receptor (Homo sapiens) (UniProt P06401); assay: Agonist activity at human progesterone receptor beta by cell-based assay
T2 sequence (whole entry): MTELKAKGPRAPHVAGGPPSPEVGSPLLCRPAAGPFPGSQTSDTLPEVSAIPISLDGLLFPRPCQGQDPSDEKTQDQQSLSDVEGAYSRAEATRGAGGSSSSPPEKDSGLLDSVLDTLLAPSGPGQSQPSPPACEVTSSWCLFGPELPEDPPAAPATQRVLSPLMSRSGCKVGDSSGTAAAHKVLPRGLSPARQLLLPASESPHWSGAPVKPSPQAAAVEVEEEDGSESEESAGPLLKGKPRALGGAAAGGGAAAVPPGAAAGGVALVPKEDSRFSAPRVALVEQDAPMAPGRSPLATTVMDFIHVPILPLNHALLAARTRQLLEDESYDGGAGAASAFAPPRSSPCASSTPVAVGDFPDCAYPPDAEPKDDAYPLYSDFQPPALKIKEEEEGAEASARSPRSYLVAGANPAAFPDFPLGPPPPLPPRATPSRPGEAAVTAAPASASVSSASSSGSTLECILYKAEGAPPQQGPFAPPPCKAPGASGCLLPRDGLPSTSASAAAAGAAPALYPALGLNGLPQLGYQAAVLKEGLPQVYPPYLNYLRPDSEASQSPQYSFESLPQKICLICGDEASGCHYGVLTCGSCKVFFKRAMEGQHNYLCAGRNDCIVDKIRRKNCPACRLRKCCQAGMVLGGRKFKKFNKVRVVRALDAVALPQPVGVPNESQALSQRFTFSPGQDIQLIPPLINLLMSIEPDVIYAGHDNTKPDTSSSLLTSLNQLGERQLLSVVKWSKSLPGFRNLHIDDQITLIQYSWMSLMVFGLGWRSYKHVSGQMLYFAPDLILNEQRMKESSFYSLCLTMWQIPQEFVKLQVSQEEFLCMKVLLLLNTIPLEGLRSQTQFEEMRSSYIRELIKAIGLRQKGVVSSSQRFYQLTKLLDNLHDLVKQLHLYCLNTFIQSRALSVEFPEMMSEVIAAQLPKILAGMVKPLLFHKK

[3] = target: T3, Mineralocorticoid receptor (Homo sapiens) (UniProt P08235); assay: Agonist activity at human mineralocorticoid receptor by cell-based assay
T3 sequence (whole entry): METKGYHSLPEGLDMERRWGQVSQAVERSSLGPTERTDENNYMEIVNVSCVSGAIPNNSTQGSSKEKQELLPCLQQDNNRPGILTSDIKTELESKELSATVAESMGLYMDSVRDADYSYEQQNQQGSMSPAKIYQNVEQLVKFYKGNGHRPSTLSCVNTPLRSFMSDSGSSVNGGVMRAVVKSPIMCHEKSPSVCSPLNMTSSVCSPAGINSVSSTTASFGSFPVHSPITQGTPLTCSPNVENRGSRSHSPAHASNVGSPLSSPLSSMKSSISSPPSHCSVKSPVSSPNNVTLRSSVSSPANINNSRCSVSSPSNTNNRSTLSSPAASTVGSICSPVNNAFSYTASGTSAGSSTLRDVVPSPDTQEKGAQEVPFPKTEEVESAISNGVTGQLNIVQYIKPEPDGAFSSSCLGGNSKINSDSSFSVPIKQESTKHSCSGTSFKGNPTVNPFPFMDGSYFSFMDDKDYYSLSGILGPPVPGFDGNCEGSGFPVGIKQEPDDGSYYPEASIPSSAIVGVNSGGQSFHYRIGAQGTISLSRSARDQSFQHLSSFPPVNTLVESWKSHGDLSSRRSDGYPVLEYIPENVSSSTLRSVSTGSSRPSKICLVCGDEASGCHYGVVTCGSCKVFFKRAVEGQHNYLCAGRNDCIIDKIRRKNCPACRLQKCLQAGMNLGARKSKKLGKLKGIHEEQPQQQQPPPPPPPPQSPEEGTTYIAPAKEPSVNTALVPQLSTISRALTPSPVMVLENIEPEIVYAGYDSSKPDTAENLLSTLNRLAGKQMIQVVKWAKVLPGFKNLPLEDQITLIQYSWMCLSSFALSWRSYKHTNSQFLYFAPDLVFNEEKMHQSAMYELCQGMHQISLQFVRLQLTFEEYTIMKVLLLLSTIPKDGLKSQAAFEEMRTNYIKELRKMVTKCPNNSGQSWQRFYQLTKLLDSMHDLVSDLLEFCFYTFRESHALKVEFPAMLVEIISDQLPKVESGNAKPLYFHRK

Rattus norvegicus [4] = assay: Natriuretic activity in WKY rat at 30 to 100 mg/kg, po measured over 6 hrs; type: functional, organism-based
[5] = target: T4, Mineralocorticoid receptor (Homo sapiens, UniProt P08235); assay: Antagonist activity at human mineralocorticoid receptor overexpressed in CHOK1 cells assessed as inhibition of aldosterone-induced protein interaction with coactivator peptide after 6 hrs by luminescence assay; type: cell-based, CHO-K1
T4 sequence (P08235 whole entry): T3 sequence (whole entry)

[6] = Metabolic stability in human liver microsomes assessed as compound remaining at 1 uM after 0.5 hrs; type: ADME; settings: read-out: Stability
[7] = Metabolic stability in rat liver microsomes assessed as compound remaining at 1 uM after 0.5 hrs; type: ADME; settings: read-out: Stability
[8] = Oral bioavailability in Wistar han rat at 2 mg/kg; type: ADME, organism-based; settings: in vivo
How it was run: (§1)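 Wistar Han rats. IV dose 1 mg/kg in DMSO/PEG200/water (10:60:30), n=2. Oral dose 2 mg/kg in imwitor/tween (1:1) by gavage, n=3. Values are averages. Derived: F%, plasma clearance, Vdss, terminal half-life and oral AUC normalized to dose.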

[9] = Plasma clearance in Wistar han rat at 2 mg/kg, po and 1 mg/kg, iv; type: ADME, organism-based; how it was run: as §1
[10] = Volume of distribution at steady state in Wistar han rat at 2 mg/kg, po and 1 mg/kg, iv; type: ADME, organism-based; settings: in vivo, read-out: Vdss; how it was run: as §1
[11] = Terminal half life in Wistar han rat at 2 mg/kg, po and 1 mg/kg, iv; type: ADME, organism-based; settings: in vivo, read-out: beta t1/2 (converted); how it was run: as §1
Rattus norvegicus [12] = assay: Dose normalized AUC in Wistar han rat at 2 mg/kg, po; type: ADME, organism-based; settings: in vivo; how it was run: as §1
[13] = Fraction unbound in 10% human plasma; type: ADME, cell-free; settings: 10% plasma
How it was run: (§2)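 Free fraction measured in the presence of 10% plasma (human or rat), taken as correlating with the free fraction in whole plasma.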

[14] = Fraction unbound in 10% rat plasma; type: ADME, cell-free; settings: 10% plasma; how it was run: as §2
[15] = Plasma protein binding in human; type: ADME, cell-free; settings: read-out: PPB
[16] = Plasma protein binding in rat; type: ADME, cell-free; settings: read-out: PPB

Activity [1]	Activity [2]	Activity [3]	IC50 [5] [nM]	remaining at 0.5 h, 1 µM [6] [%]	remaining at 0.5 h, 1 µM [7] [%]	bioavailability [8] [%]	clearance [9] [mL/min/kg]	Vd [10] [L/kg]	half-life [11] [h]	AUC/dose (Rattus norvegicus [12]) [µM·kg·h/mg]	fraction unbound [13]	fraction unbound [14]	fraction unbound [15]	fraction unbound [16]	SMILES	Activity (Rattus norvegicus [4])
inactive	inactive	inactive													CC(=O)S[C@@H]1CC2=CC(=O)CC[C@]2(C)[C@H]2CC[C@@]3(C)[C@@H](CC[C@@]34CCC(=O)O4)[C@H]12	Active
inactive	inactive	inactive	150	77	51	44	23	3.4	2.4	0.067	0.002	0.005	< 0.01	< 0.01	C[C@H](c1ccc(F)cc1)N1C(=O)O[C@](Cc2ccccc2)(c2nc3c(C(F)(F)F)cccc3[nH]2)C1=O	
inactive	inactive	inactive	120	86	64										C[C@H](c1ccc(F)cc1)N1C(=O)O[C@](Cc2ccccc2)(c2nc3cc(-n4cnnn4)ccc3[nH]2)C1=O	
inactive	inactive	inactive	42	97	63										C[C@H](c1ccc(F)cc1)N1C(=O)O[C@](Cc2ccccc2)(c2nc3cc(-c4cn[nH]c4)ccc3[nH]2)C1=O	
